Laboratory results from ChEMBL document CHEMBL3580580, “Nodulisporiviridins A-H, Bioactive Viridins from Nodulisporium sp” (J Nat Prod, 2015).
pIC50: −log10 of the molar value. Activity calls are given as the source filed them. No cut-off for these calls is given here.

Assays:
[1] = target: T1, Amyloid-beta precursor protein (Homo sapiens, UniProt P05067); experiment: Inhibition of amyloid beta (1 to 42) (unknown origin) aggregation at 100 uM incubated at 37 degC for 16 hrs by thioflavin T fluorescence assay
Method in brief: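 Aβ42 prepared at 40 μM in DMSO plus PBS (0.01 M, pH 6.6), mixed 2:1:1 with sample and 80 μM ThT stock. Shaken 15 min, incubated at 37 °C for 16 h, then ThT fluorescence read. Inhibition = (F0−Fi)/F0×100 against no-sample wells. Three independent experiments.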

[2] = target: T1, Amyloid-beta precursor protein; experiment: Inhibition of amyloid beta (1 to 42) (unknown origin) aggregation incubated at 37 degC for 16 hrs by thioflavin T fluorescence assay
Method in brief: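 Aβ42 at 40 μM (in DMSO/PBS pH 6.6), mixed 2:1:1 with sample and 80 μM ThT stock, shaken 15 min, then held at 37 °C for 16 h. Read by ThT fluorescence. IC50 measured only for samples with ≥60% inhibition: six concentrations, three independent experiments, mean % inhibition fitted to a four-parameter variable-slope log(inhibitor)–response curve.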

Drosophila = experiment: Enhancement of short-term memory in Drosophila w1118 (isoCJ1) P35*H29.3 model of human Abeta42 transgenic Alzheimer's disease model assessed as increase in performance index at 100 uM fed to flies for 7 days by Pavlovian olfactory learning method; assay type: functional, organism-based
Method in brief: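 Male flies: elav-GAL4c155 (P35) × UAS-Aβ42 (H29.3) F1, with 2U*H29.3 as normal controls. Newly hatched flies kept about 120 per vial and reared at 28 °C, 42% RH. Fed 100 μM (from 10 mM stock) in 50 μL daily for 4 h, days 2–8. Controls got matching DMSO. Pavlovian olfactory learning done in the dark at 24 °C, 70% RH. Read-out is performance index; two vials per PI.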

T1 sequence (P05067 whole entry): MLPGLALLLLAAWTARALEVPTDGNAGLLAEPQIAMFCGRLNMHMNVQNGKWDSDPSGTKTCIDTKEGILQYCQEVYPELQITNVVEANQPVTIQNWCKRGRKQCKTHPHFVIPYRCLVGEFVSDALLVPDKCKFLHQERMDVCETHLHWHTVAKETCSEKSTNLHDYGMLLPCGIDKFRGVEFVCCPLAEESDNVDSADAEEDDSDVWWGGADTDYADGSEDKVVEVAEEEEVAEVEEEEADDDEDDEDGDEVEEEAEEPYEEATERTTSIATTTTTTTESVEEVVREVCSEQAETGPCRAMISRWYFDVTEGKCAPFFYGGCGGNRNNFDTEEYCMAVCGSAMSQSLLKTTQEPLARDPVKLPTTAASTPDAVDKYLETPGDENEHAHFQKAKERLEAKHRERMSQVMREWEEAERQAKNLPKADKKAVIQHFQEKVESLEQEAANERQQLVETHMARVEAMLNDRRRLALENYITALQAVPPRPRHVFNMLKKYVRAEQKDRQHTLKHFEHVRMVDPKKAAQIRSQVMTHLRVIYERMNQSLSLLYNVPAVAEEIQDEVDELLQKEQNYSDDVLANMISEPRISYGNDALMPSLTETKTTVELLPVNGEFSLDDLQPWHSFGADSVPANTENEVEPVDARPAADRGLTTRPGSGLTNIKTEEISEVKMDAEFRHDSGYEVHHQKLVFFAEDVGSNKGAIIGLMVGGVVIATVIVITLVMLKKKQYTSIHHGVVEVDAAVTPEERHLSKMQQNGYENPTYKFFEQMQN

| Structure (SMILES) | inhibition [1] [%] | pIC50 [2] | Activity (Drosophila) |
| --- | --- | --- | --- |
| C[C@]1(O)c2ccc3c(c2C(=O)c2occ([C@@H](O)CCO)c21)CCC3=O | 63.5 | 4.02 | Active |
| C[C@@]12c3ccc4c(c3C(=O)c3occ(c31)C(=O)C[C@H]2O)CCC4=O [DEMETHOXYVIRIDIN] |  | 4.87 |  |
| C[C@@]12c3ccc4c(c3C(=O)c3occ(c31)[C@@H](O)C[C@@H]2O)CCC4=O | 99 | 5.00 | Active |
| C[C@]12CCC(=O)c3coc(c31)C(=O)C1=C2[C@@H](O)C[C@]2(C)C(=O)CC[C@@H]12 | 98.8 | 5.92 | Active |
| C[C@@]12C(=O)CC[C@H]1C1=C(C[C@H]2O)[C@@]2(C)CC[C@H](O)c3coc(c32)C1=O | 70.4 | 4.36 | Active |
| C[C@]1(O)c2ccc3c(c2C(=O)c2occ(CCO)c21)CCC3=O | 62.8 | 4.46 | Active |
| C[C@]12CC[C@H](O)c3coc(c31)C(=O)C1=C2[C@@H](O)C[C@]2(C)C(=O)CC[C@@H]12 | 54.6 |  | Active |
| C[C@@]1(O)c2ccc3c(c2C(=O)c2occ([C@@H](O)CCO)c21)CCC3=O | 80.5 | 4.14 | Active |
| C[C@]1(O)c2ccc3c(c2C(=O)c2occ(CCCO)c21)CCC3=O | 89.5 | 4.55 | Active |
| O=C(O[C@@H]1Cc2c(O)cc(O)cc2O[C@@H]1c1cc(O)c(O)c(O)c1)c1cc(O)c(O)c(O)c1 [EPIGALOCATECHIN GALLATE] | 95.1 | 6.30 |  |
